Experiment [1] deals with T1, Sodium channel protein type 4 subunit alpha (Homo sapiens, UniProt P35499). The experiment in a line: Affinity for resting human SkM1 sodium channel expressed in HEK293 cells. Format: cell-based. Put shortly:
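Tonic block was measured by whole-cell patch clamp on hSkM1-expressing HEK-293 cells at room temperature. Cells were held at -120 mV, where all channels are resting, and depolarized to 0 mV. Peak current was compared between control and 3 μM antagonist applied by flow pipes from DMSO stock. The fractional response gave Kr = FR/(1−FR)·[antag], with slope n = 1. Mean ± SEM, n = 3–4.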
Target sequence in this assay (P35499 whole entry, looked up): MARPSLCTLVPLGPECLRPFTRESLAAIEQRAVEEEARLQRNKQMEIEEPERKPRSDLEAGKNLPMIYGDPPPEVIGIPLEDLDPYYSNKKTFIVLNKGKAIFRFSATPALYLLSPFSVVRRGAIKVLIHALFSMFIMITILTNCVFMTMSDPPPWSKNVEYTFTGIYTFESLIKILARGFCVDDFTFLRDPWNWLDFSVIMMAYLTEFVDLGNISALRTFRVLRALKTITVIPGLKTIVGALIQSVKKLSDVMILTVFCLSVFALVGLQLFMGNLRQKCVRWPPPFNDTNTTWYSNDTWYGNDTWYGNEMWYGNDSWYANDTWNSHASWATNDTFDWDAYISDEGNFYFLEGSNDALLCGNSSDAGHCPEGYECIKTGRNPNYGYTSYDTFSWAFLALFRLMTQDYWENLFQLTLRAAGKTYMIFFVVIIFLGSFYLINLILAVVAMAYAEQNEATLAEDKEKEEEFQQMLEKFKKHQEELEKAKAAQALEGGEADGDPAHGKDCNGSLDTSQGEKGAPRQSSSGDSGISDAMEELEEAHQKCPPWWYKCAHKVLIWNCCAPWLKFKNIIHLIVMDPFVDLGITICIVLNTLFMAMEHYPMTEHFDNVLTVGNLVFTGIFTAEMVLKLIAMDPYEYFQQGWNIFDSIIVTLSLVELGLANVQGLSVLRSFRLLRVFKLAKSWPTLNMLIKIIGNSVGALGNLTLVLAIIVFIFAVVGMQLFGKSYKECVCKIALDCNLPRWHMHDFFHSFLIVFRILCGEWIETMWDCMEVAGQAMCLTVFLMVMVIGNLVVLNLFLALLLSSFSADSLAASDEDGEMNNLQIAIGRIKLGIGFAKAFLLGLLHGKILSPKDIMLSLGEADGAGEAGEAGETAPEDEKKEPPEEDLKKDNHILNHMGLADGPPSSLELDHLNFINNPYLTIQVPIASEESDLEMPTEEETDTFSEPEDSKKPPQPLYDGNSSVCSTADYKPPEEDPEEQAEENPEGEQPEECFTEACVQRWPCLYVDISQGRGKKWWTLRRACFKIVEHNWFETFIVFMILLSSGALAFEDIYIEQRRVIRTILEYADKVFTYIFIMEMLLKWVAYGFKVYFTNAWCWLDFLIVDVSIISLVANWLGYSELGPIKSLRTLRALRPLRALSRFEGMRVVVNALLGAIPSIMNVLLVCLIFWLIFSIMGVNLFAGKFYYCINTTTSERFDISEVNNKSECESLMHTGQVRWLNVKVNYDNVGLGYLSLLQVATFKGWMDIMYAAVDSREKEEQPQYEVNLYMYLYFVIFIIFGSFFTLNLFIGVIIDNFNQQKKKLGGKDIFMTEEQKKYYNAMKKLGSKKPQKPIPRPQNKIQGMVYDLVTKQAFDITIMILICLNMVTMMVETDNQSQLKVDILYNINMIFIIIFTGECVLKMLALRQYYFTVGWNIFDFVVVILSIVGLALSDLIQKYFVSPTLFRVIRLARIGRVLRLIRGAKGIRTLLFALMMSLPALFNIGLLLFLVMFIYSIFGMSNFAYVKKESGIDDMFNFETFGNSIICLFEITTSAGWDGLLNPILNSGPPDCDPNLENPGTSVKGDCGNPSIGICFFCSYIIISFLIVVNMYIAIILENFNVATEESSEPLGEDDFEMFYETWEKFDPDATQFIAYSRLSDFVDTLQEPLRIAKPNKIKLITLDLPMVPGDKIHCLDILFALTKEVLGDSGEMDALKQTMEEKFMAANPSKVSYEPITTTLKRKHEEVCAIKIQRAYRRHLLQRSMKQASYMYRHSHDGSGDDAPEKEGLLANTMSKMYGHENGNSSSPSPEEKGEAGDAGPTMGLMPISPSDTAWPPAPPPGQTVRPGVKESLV

The target of experiment [2] is T1, Sodium channel protein type 4 subunit alpha. Briefly: Relative affinity for inactivated and resting human SkM1 expressed in HEK293 cells. Format: cell-based.
Target sequence in this assay (P35499 whole entry, looked up): as above
Experiment [3] shares this target. Briefly: Affinity for inactive human SkM1 sodium channel expressed in HEK293 cells. Format: cell-based. Put shortly:
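Whole-cell voltage clamp at room temperature on HEK-293 cells stably expressing hSkM1, recorded 3–4 days after plating. Cells were held at -120 mV. 10–12 conditioning prepulses (3 s, 10 mV steps) were each followed by a 5 ms test pulse to 0 mV at 1/7 s. Boltzmann V1/2 and k were taken without and with drug (final 0.003–10 μM, ≤0.1% DMSO). Ki came from the modified Bean equation. Mean ± SEM, n = 3–4.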
Target sequence in this assay (P35499 whole entry): as the sequence (P35499 whole entry, looked up) above

The target is the same in experiment [4]. The following applies: HEK293.
Target sequence in this assay (P35499 whole entry, looked up): as above

As a reminder, the Ki is a measure of affinity in units of concentration, obtained from inhibition or displacement. Low values mean higher affinity, high ones lower affinity. Molecule `NC(=O)N/N=C/c1ccc(Oc2ccc(F)cc2)cc1` gave a Kr in experiment [1] of 27 µM. Besides, in experiment [2], the Ratio stood at 150. In experiment [3], the Ki stood at 0.18 µM.
Turning to `COc1ccc(-c2cc[nH]n2)cc1`, the Kr in experiment [1] is 710 µM. Moreover, the Ratio in experiment [2] was determined as 9. The same molecule yielded a Ki in experiment [3] of 81 µM.
Consider `Nc1nnc(-c2cccc(Cl)c2Cl)c(N)n1` [LAMOTRIGINE], for which the Kr in experiment [1] stood at 1440 µM. Besides, the Ratio in experiment [2] was 85. Moreover, the Ki in experiment [3] was 17 µM.
The molecule `NC(=O)N1c2ccccc2C=Cc2ccccc21` [CARBAMAZEPINE] returned a Kr in experiment [4] of 720 µM. The Ratio in experiment [2] was 14. This molecule gave a Ki in experiment [3] of 52 µM.
For the molecule `NC(=O)n1ccc(-c2ccc(Oc3ccc(F)cc3)cc2)n1`, in experiment [1], the Kr came out at 6 µM. The Ratio in experiment [2] was 194. Further, the inhibition constant Ki in experiment [3] was found to be 0.031 µM.
For `CN(C)C(=O)n1ccc(-c2ccc(Oc3ccc(F)cc3)cc2)n1`, in experiment [1], the Kr is 26 µM. In experiment [2], the Ratio was found to be 76. Moreover, in experiment [3], the affinity corresponds to a Ki of 0.34 µM.
Consider `Fc1ccc(Oc2ccc(-c3cc[nH]n3)cc2)cc1`, for which the Kr in experiment [1] stood at 17 µM. Also, in experiment [2], the Ratio was found to be 85. This molecule came in with an inhibitory constant (Ki) in experiment [3] of 0.2 µM.
In the same order, the values of `c1ccc(-c2cc[nH]n2)cc1` are 1110 µM, 18 and 61 µM.
`Cn1ccc(-c2ccc(Oc3ccc(F)cc3)cc2)n1` had a Kr in experiment [1] of 21 µM. The Ratio in experiment [2] came out at 30. Also, affinity in experiment [3] was put at a Ki of 0.69 µM.
Consider `NC(=O)n1ccc(-c2ccc(Oc3ccc(F)cc3F)cc2)n1`, for which the Kr in experiment [1] came out at 10 µM. For the same molecule, the Ratio in experiment [2] stood at 400. The Ki in experiment [3] is 0.025 µM.
In experiment [1], `NC(=O)n1ccc(-c2ccc(Oc3ccc([N+](=O)[O-])cc3)cc2)n1` gave a Kr of 7 µM. Moreover, in experiment [2], the Ratio worked out at 226. Also, the Ki in experiment [3] came to 0.031 µM.
Molecule `O=C1NC(=O)C(c2ccccc2)(c2ccccc2)N1` [PHENYTOIN] yielded a Kr in experiment [1] of 620 µM. Further, in experiment [2], the Ratio amounted to 26. The molecule further came in with an inhibitory constant (Ki) in experiment [3] of 24 µM.
In the same order, the values of `CNC(=O)n1ccc(-c2ccc(Oc3ccc(F)cc3)cc2)n1` are 21 µM, 140 and 0.15 µM.
With `NC(=O)n1ccc(-c2ccc(Oc3ccccc3)cc2)n1`, the Kr in experiment [1] was found to be 5 µM. Besides, the Ratio in experiment [2] came to 143. This molecule registered a Ki in experiment [3] of 0.035 µM.
As for `c1ccc(Oc2ccc(-c3cc[nH]n3)cc2)cc1`, the Kr in experiment [1] was determined as 16 µM. The Ratio in experiment [2] came to 67. For the same molecule, the Ki in experiment [3] came out at 0.24 µM.

The values above are taken from ChEMBL document CHEMBL1149105, “3-(4-phenoxyphenyl)pyrazoles: a novel class of sodium channel blockers” (J Med Chem, 2004).
